biological target: Cytochrome P450 2D6 (Homo sapiens, UniProt P10635); assay: Inhibition of human CYP2D6 expressed in Escherichia coli JM109; format: ADME
Summary of the method: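 IC50 from inhibition of CYP2D6-catalysed MAMC O-demethylation; values are means of at least three independent experiments ± standard deviation.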

Sequence of Cytochrome P450 2D6 (P10635 whole entry): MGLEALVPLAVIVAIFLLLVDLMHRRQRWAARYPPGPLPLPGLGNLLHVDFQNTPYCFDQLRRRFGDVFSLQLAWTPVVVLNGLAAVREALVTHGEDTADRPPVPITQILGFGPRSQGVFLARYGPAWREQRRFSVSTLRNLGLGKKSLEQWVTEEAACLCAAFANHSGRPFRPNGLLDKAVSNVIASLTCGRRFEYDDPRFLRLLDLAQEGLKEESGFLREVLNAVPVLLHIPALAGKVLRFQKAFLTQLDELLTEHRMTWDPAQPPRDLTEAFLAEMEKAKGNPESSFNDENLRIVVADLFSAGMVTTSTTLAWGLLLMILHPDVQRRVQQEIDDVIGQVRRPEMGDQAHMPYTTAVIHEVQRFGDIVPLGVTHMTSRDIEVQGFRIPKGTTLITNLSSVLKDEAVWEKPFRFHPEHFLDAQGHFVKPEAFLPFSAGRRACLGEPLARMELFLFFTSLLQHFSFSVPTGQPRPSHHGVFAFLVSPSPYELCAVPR

Row | Compound | IC50
1 | Nc1ccccc1-c1nc(N)c2ccccc2n1 | 169 µM
2 | COc1ccc2c(c1)[C@]13CCCC[C@@H]1[C@H](C2)N(C)CC3 [DEXTROMETHORPHAN] | 3.4 µM
3 | CCC(=O)O/N=C1\c2ccccc2CCc2ncccc21 | > 400 µM
4 | CCCCCCCCCCCc1cccn1C1c2ccccc2CCc2ccccc21 | 5.8 µM
5 | c1ccc(CCNCCC2c3ccccc3Sc3ccccc32)cc1 | 0.26 µM
6 | CCc1ccccc1C1(Br)C(=O)c2ccccc2C1=O | 83 µM
7 | C[N+]1(C)C2CCC1CC(OC1c3ccccc3C=Cc3ccccc31)C2 (configuration not stated) | 60 µM
8 | Cc1ccc2c(c1)C(n1cccc1)c1cccnc1CC2 (configuration not stated) | 40 µM
9 | CCC(c1ccccc1)c1c(O)c2ccccc2oc1=O (configuration not stated) [PHENPROCOUMON] | 528 µM
10 | O=C1c2ccccc2C(O)C1C1c2ccccc2C=Cc2ccccc21 (configuration not stated) | 60 µM
11 | CN(C)CCC1(O)c2ccccc2CCc2ccc3ccccc3c21 (configuration not stated) | 0.06 µM
12 | Fc1ccc(C(OCCN2CCC(CCCc3ccccc3)CC2)c2ccc(F)cc2)cc1 | 1.21 µM
13 | Oc1ccccc1/C=N/c1ccccc1 [2-((PHENYLIMINO)METHYL)PHENOL] | > 1000 µM
14 | CC1C2C=C(C=C3c4ccccc4CCc4ccccc43)CC1CC2 (configuration not stated) | 0.21 µM
15 | C(=C1c2ccccc2CCc2ccccc21)c1ccccc1 | > 200 µM
16 | CC(Cc1ccccc1)NC1CC2c3ccccc3CCc3cccc1c32 (configuration not stated) | 0.15 µM
17 | Cn1ccnc1C(O)C=C(c1ccccc1)c1ccccc1 (configuration not stated) | 15 µM

Source: ChEMBL document CHEMBL1146097, “Catalytic site prediction and virtual screening of cytochrome P450 2D6 substrates by consideration of water and rescoring in automated docking” (J Med Chem, 2006)
